Tests used:
[1] = Selectivity index, expressed as the ratio of CC50 and EC50; settings: read-out: SI
In short: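 Ratio of CC50 to EC50 in HIV-infected MT4 cell cultures. The antiviral EC50 comes from inhibition of virus-induced syncytium formation (the fusogenic effect), scored by observing the cultures.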

[2] = Concentration required to cause 50% death of uninfected MT-4 cells.; type: ADME, cell-based, MT4; settings: human
MT4 = assay: Concentration required to inhibit syncytia formation by 50% on MT-4 cells.; type: functional, cell-based; settings: Homo sapiens
In short: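 HIV-infected MT4 cell cultures were scored by observing the virus's fusogenic effect, that is, syncytium formation. EC50 is the concentration that halves syncytium formation, and compounds were tested up to 50 µM.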

[3] = target: Human immunodeficiency virus type 1 protease (Human immunodeficiency virus 1, UniProt Q72874); assay: Concentration required to inhibit HIV-1 protease cleavage by 50%.

| Structure (SMILES) | selectivity ratio [1] | CC50 [2] [µM] | EC50 (MT4) [µM] | IC50 [3] [µM] |
| --- | --- | --- | --- | --- |
| CC(C)CN(CC(O)C(NC(=O)O[C@H]1CCOC1)Sc1ccccc1)S(=O)(=O)c1ccc(N)cc1 (some centres not stated) | > 1 | > 50 | 50 | – |
| CC(C)CN(C[C@H](O)[C@@H](NC(=O)O[C@@H]1CCOC1)Sc1ccccc1)S(=O)(=O)c1ccc(N)cc1 | – | > 50 | > 50 | 12.5 |
| CC(C)CN(C[C@@H](O)[C@H](Cc1ccccc1)NC(=O)O[C@H]1CCOC1)S(=O)(=O)c1ccc(N)cc1 | – | > 50 | 0.01 | – |
| CC(C)CN(C[C@@H](O)[C@H](NC(=O)O[C@@H]1CCOC1)Sc1ccccc1)S(=O)(=O)c1ccc(N)cc1 | – | > 50 | > 50 | 1.4 |
| CC(C)CN(C[C@H](O)[C@H](NC(=O)O[C@@H]1CCOC1)Sc1ccccc1)S(=O)(=O)c1ccc(N)cc1 | – | > 50 | > 50 | 11.6 |
| CC(C)CN(C[C@@H](O)[C@@H](NC(=O)O[C@@H]1CCOC1)Sc1ccccc1)S(=O)(=O)c1ccc(N)cc1 | – | > 50 | > 50 | 16.7 |

— ChEMBL document CHEMBL1135521 (J Med Chem, 2002)
